Entries after “also recorded” stand apart in the source; their conditions may differ. Where two headings read alike, the source gives them in different places.
Columns and labels:
[1] = Japanese patients with type 2 diabetes; cited from earlier work
[2] = Safety: adverse events after single doses; assay type: in vivo, human (Japanese patients with type 2 diabetes mellitus)
How it was run: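 Adverse events were recorded with intensity and relation to drug, then coded by system organ class and preferred term (MedDRA/J 15.0). Adverse drug reactions were events the investigator judged reasonably related. Also checked: laboratory tests, renal function, vital signs, body weight and 12-lead ECG. Patients were hospitalised and received single 100 and 200 mg oral doses in crossover.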

[3] = system: urinary glucose excretion; test: 24-h urinary glucose excretion, change from baseline; assay type: in vivo, human (Japanese patients with type 2 diabetes mellitus); details: both doses
How it was run: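 Each crossover period gave one oral single dose of test compound (100 or 200 mg) 10 min before breakfast, with ≥14-day washout and fixed meals. Change was taken from the baseline day.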

[4] = Urinary pharmacokinetics of unchanged canagliflozin; assay type: in vivo, human (Japanese patients with type 2 diabetes mellitus); details: for Ae0–72h% (cumulative urinary excretion rate from time zero to 72 h) / CLR: mean (SD)
How it was run: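 Per period, urine was collected at 11–0 h pre-dose, then 0–4.5, 4.5–10.5, 10.5–13, 13–24, 24–48 and 48–72 h after a single oral 100 or 200 mg dose. Volumes were recorded, and mixed aliquots were stored at −20 °C. Parent drug was measured by solid-phase extraction then HPLC–MS/MS (validated 1–2,000 ng/mL).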

blood glucose = details: phase III; non-Japanese type 2 diabetes patients with moderate renal impairment (eGFR ≥30 and <50 mL/min/1.73 m^2); cited from earlier work
[5] = single dose of canagliflozin 100 mg; non-Japanese patients with normal renal function or mild renal impairment; cited from earlier work
[6] = assay type: in vivo, human (Japanese patients with type 2 diabetes mellitus); details: for AUC∞ / C max / CL/F / Vd/F / t ½: mean (SD); for t max: median (range)
How it was run: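 Single oral dose (100 or 200 mg) given before breakfast in a two-period crossover. Blood was drawn pre-dose and at 0.5–72 h (13 samples) into K2EDTA, iced, centrifuged, and plasma stored at −20 °C. Parent drug was measured by HPLC–MS/MS (1–2,000 ng/mL). Metabolites were measured by acetonitrile precipitation then HPLC–MS/MS (5–10,000 ng/mL). Group ratios are least square means with 90 % CI.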

[7] = Moderate renal impairment, canagliflozin 100 mg (n = 12)
[8] = Moderate renal impairment, canagliflozin 200 mg (n = 12)
[9] = Normal renal function or mild renal impairment, canagliflozin 100 mg (n = 12)
[10] = Normal renal function or mild renal impairment, canagliflozin 200 mg (n = 12)
[11] = single doses of 100 and 200 mg, all patients
[12] = canagliflozin 100 mg, moderate renal impairment (n = 12)
[13] = canagliflozin 100 mg, normal renal function or mild renal impairment (n = 12)
[14] = canagliflozin 200 mg, moderate renal impairment (n = 12)
[15] = canagliflozin 200 mg, normal renal function or mild renal impairment (n = 12)
[16] = canagliflozin 100 mg single dose
[17] = canagliflozin 100 mg single dose, moderate renal impairment (n = 12)
[18] = canagliflozin 200 mg single dose
[19] = canagliflozin 200 mg single dose, moderate renal impairment (n = 12)

SMILES: Cc1ccc([C@@H]2O[C@H](CO)[C@@H](O)[C@H](O)[C@H]2O)cc1Cc1ccc(-c2ccc(F)cc2)s1 [Canagliflozin, canagliflozin]
- body weight [1]: significantly reduced
- Adverse events Total: Incidence [2, 7]: 25.0%
- Adverse events Total: No. of events [2, 7]: 3
- Adverse events Total: No. of subjects [2, 7]: 3
- Back pain: Incidence [2, 7]: 0.0%
- Back pain: No. of events [2, 7]: 0
- Back pain: No. of subjects [2, 7]: 0
- Blood CPK increased: Incidence [2, 7]: 0.0%
- Blood CPK increased: No. of events [2, 7]: 0
- Blood CPK increased: No. of subjects [2, 7]: 0
- Blood creatinine increased: Incidence [2, 7]: 0.0%
- Blood creatinine increased: No. of events [2, 7]: 0
- Blood creatinine increased: No. of subjects [2, 7]: 0
- Blood glucose increased: Incidence [2, 7]: 0.0%
- Blood glucose increased: No. of events [2, 7]: 0
- Blood glucose increased: No. of subjects [2, 7]: 0
- Constipation: Incidence [2, 7]: 0.0%
- Constipation: No. of events [2, 7]: 0
- Constipation: No. of subjects [2, 7]: 0
- Diarrhea: Incidence [2, 7]: 0.0%
- Diarrhea: No. of events [2, 7]: 0
- Diarrhea: No. of subjects [2, 7]: 0
- Nasopharyngitis: Incidence [2, 7]: 8.3%
- Nasopharyngitis: No. of events [2, 7]: 1
- Nasopharyngitis: No. of subjects [2, 7]: 1
- Pollakiuria: Incidence [2, 7]: 8.3%
- Pollakiuria: No. of events [2, 7]: 1
- Pollakiuria: No. of subjects [2, 7]: 1
- Protein urine present: Incidence [2, 7]: 8.3%
- Protein urine present: No. of events [2, 7]: 1
- Protein urine present: No. of subjects [2, 7]: 1
- Adverse events Total: Incidence [2, 8]: 8.3%
- Adverse events Total: No. of events [2, 8]: 1
- Adverse events Total: No. of subjects [2, 8]: 1
- Back pain: Incidence [2, 8]: 0.0%
- Back pain: No. of events [2, 8]: 0
- Back pain: No. of subjects [2, 8]: 0
- Blood CPK increased: Incidence [2, 8]: 0.0%
- Blood CPK increased: No. of events [2, 8]: 0
- Blood CPK increased: No. of subjects [2, 8]: 0
- Blood creatinine increased: Incidence [2, 8]: 0.0%
- Blood creatinine increased: No. of events [2, 8]: 0
- Blood creatinine increased: No. of subjects [2, 8]: 0
- Blood glucose increased: Incidence [2, 8]: 0.0%
- Blood glucose increased: No. of events [2, 8]: 0
- Blood glucose increased: No. of subjects [2, 8]: 0
- Constipation: Incidence [2, 8]: 0.0%
- Constipation: No. of events [2, 8]: 0
- Constipation: No. of subjects [2, 8]: 0
- Diarrhea: Incidence [2, 8]: 0.0%
- Diarrhea: No. of events [2, 8]: 0
- Diarrhea: No. of subjects [2, 8]: 0
- Nasopharyngitis: Incidence [2, 8]: 8.3%
- Nasopharyngitis: No. of events [2, 8]: 1
- Nasopharyngitis: No. of subjects [2, 8]: 1
- Pollakiuria: Incidence [2, 8]: 0.0%
- Pollakiuria: No. of events [2, 8]: 0
- Pollakiuria: No. of subjects [2, 8]: 0
- Protein urine present: Incidence [2, 8]: 0.0%
- Protein urine present: No. of events [2, 8]: 0
- Protein urine present: No. of subjects [2, 8]: 0
- Adverse events Total: Incidence [2, 9]: 16.7%
- Adverse events Total: No. of events [2, 9]: 3
- Adverse events Total: No. of subjects [2, 9]: 2
- Back pain: Incidence [2, 9]: 8.3%
- Back pain: No. of events [2, 9]: 1
- Back pain: No. of subjects [2, 9]: 1
- Blood CPK increased: Incidence [2, 9]: 0.0%
- Blood CPK increased: No. of events [2, 9]: 0
- Blood CPK increased: No. of subjects [2, 9]: 0
- Blood creatinine increased: Incidence [2, 9]: 0.0%
- Blood creatinine increased: No. of events [2, 9]: 0
- Blood creatinine increased: No. of subjects [2, 9]: 0
- Blood glucose increased: Incidence [2, 9]: 0.0%
- Blood glucose increased: No. of events [2, 9]: 0
- Blood glucose increased: No. of subjects [2, 9]: 0
- Constipation: Incidence [2, 9]: 8.3%
- Constipation: No. of events [2, 9]: 1
- Constipation: No. of subjects [2, 9]: 1
- Diarrhea: Incidence [2, 9]: 8.3%
- Diarrhea: No. of events [2, 9]: 1
- Diarrhea: No. of subjects [2, 9]: 1
- Nasopharyngitis: Incidence [2, 9]: 0.0%
- Nasopharyngitis: No. of events [2, 9]: 0
- Nasopharyngitis: No. of subjects [2, 9]: 0
- Pollakiuria: Incidence [2, 9]: 0.0%
- Pollakiuria: No. of events [2, 9]: 0
- Pollakiuria: No. of subjects [2, 9]: 0
- Protein urine present: Incidence [2, 9]: 0.0%
- Protein urine present: No. of events [2, 9]: 0
- Protein urine present: No. of subjects [2, 9]: 0
- Adverse events Total: Incidence [2, 10]: 25.0%
- Adverse events Total: No. of events [2, 10]: 4
- Adverse events Total: No. of subjects [2, 10]: 3
- Back pain: Incidence [2, 10]: 0.0%
- Back pain: No. of events [2, 10]: 0
- Back pain: No. of subjects [2, 10]: 0
- Blood CPK increased: Incidence [2, 10]: 8.3%
- Blood CPK increased: No. of events [2, 10]: 1
- Blood CPK increased: No. of subjects [2, 10]: 1
- Blood creatinine increased: Incidence [2, 10]: 8.3%
- Blood creatinine increased: No. of events [2, 10]: 1
- Blood creatinine increased: No. of subjects [2, 10]: 1
- Blood glucose increased: Incidence [2, 10]: 8.3%
- Blood glucose increased: No. of events [2, 10]: 1
- Blood glucose increased: No. of subjects [2, 10]: 1
- Constipation: Incidence [2, 10]: 0.0%
- Constipation: No. of events [2, 10]: 0
- Constipation: No. of subjects [2, 10]: 0
- Diarrhea: Incidence [2, 10]: 0.0%
- Diarrhea: No. of events [2, 10]: 0
- Diarrhea: No. of subjects [2, 10]: 0
- Nasopharyngitis: Incidence [2, 10]: 8.3%
- Nasopharyngitis: No. of events [2, 10]: 1
- Nasopharyngitis: No. of subjects [2, 10]: 1
- Pollakiuria: Incidence [2, 10]: 0.0%
- Pollakiuria: No. of events [2, 10]: 0
- Pollakiuria: No. of subjects [2, 10]: 0
- Protein urine present: Incidence [2, 10]: 0.0%
- Protein urine present: No. of events [2, 10]: 0
- Protein urine present: No. of subjects [2, 10]: 0
- adverse events considered related to the study drug [2, 11]: Only one case of pollakiuria and one of diarrhea were considered to be related to the study drug
- hypoglycemia [2, 11]: no patient developed hypoglycemia; also recorded: None of the patients developed hypoglycemia; also recorded: no cases of hypoglycemia
- ΔUGE24 h in moderate renal impairment relative to normal renal function or mild renal impairment [3]: approximately 70%
- amount of canagliflozin excreted into urine from 0 to 72 h (urinary excretion ratio of unchanged drug) ([4]; % of the dose, both doses): < 1%
- Ae0–72h% (cumulative urinary excretion rate from time zero to 72 h) [4, 12]: 0.538 (0.229) %
- CLR [4, 12]: 0.064 (0.021) L/h
- Ae0–72h% (cumulative urinary excretion rate from time zero to 72 h) [4, 13]: 0.541 (0.168) %
- CLR [4, 13]: 0.085 (0.037) L/h
- Ae0–72h% (cumulative urinary excretion rate from time zero to 72 h) [4, 14]: 0.480 (0.143) %
- CLR [4, 14]: 0.058 (0.022) L/h
- Ae0–72h% (cumulative urinary excretion rate from time zero to 72 h) [4, 15]: 0.559 (0.182) %
- CLR [4, 15]: 0.080 (0.029) L/h
- blood glucose-lowering effect compared with placebo (blood glucose): significant blood glucose-lowering effect
- mean 24-h urinary excretion ratio [5]: 0.55%
- time to reach maximum concentration (C max), median ([6]; 100 and 200 mg single doses): ≤ 1 h
- AUC∞ ratio (90 % CI) of least square means, moderate renal impairment relative to normal renal function or mild renal impairment [6, 16]: 1.258 (1.061–1.490)
- C max ratio (90 % CI) of least square means, moderate renal impairment relative to normal renal function or mild renal impairment [6, 16]: 0.982 (0.821–1.173)
- AUC∞ ratio (90 % CI) of least square means, moderate renal impairment relative to normal renal function or mild renal impairment ([6]; canagliflozin 100 mg single dose, listed as canagliflozin): 1.258 [1.061–1.490]
- AUC∞ [6, 17]: 8,766 (2551) ng·h/mL
- C max [6, 17]: 1,197.13 (310.56) ng/mL
- CL/F [6, 12]: 12.15 (2.87) L/h
- Vd/F [6, 12]: 264 (81) L
- t ½ [6, 12]: 15.50 (4.35) h
- t max [6, 12]: 1.0 (1.0–3.0) h
- CL/F [6, 13]: 15.24 (3.65) L/h
- Vd/F [6, 13]: 269 (66) L
- t ½ [6, 13]: 12.58 (3.14) h
- t max [6, 13]: 1.0 (1.0–3.0) h
- AUC∞ ratio (90 % CI) of least square means, moderate renal impairment relative to normal renal function or mild renal impairment [6, 18]: 1.216 (1.026–1.441)
- C max ratio (90 % CI) of least square means, moderate renal impairment relative to normal renal function or mild renal impairment [6, 18]: 0.989 (0.827–1.182)
- AUC∞ ratio (90 % CI) of least square means, moderate renal impairment relative to normal renal function or mild renal impairment ([6]; canagliflozin 200 mg single dose, listed as canagliflozin): 1.216 [1.026–1.441]
- AUC∞ [6, 19]: 17,835 (4434) ng·h/mL
- C max [6, 19]: 2,333.36 (414.90) ng/mL
- CL/F [6, 14]: 11.73 (2.36) L/h
- Vd/F [6, 14]: 242 (67) L
- t ½ [6, 14]: 15.15 (6.68) h
- t max [6, 14]: 1.0 (1.0–2.0) h
- CL/F [6, 15]: 14.43 (3.73) L/h
- Vd/F [6, 15]: 244 (53) L
- t ½ [6, 15]: 12.10 (2.66) h
- t max [6, 15]: 1.0 (1.0–6.0) h
- half-life (t ½) ([6]; patients with normal or mild renal impairment, both doses): over 12 h
- AUC from time zero to 24 h ([6]; single dose of 100 mg, Japanese population with mild or no renal impairment): 5,645 ng·h/mL

— PMC4168221 (Clinical Drug Investigation, 2014)
